SR-BI HDL uptake – inhibitors of mouse SR-BI mediated HDL lipid uptake; Q61009; ldlA[mSR-BI] CHO cells, DiI-HDL uptake fluorescence, 3 h; inhibition, % at 12.5 µM; 320,000 tested, 0.96% active;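 active = mean replicate inhibition of at least 70% and a set share of replicates each scoring 70 or more; inconclusive = meets just one of the two criteria; inactive = fails both criteria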;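 note: 0% = median of neutral control wells and 100% = median of positive control wells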
Target sequence (Q61009 whole entry, looked up): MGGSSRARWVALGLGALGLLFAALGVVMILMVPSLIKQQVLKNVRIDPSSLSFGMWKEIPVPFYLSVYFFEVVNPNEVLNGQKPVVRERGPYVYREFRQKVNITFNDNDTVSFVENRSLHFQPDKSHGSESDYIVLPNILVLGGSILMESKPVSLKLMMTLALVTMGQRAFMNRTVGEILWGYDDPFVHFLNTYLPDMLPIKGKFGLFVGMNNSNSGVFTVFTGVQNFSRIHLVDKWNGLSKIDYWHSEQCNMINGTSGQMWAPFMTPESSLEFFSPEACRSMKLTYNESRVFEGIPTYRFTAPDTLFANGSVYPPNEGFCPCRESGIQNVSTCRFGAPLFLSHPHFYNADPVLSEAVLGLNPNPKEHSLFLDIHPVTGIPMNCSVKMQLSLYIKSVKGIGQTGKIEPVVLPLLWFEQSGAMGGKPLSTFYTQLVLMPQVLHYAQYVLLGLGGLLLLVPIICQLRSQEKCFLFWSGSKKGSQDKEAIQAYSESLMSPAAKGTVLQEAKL
Wnt bcat act – activators of Wnt/beta-catenin signaling | 300,000 tested, 1.2% active | Wnt/beta-catenin reporter cell assay, activator, plate reader | activation, % at 9.35 µM | AID 743398; in the data active = activation above about 30%, passing the limit was not always enough; inconclusive = no clear call, values can overlap the other calls;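 note: 0% = neutral control wells and 100% = positive control wells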
HSF1 activator – increases HSF-1 driven luciferase reporter signal; NIH3T3-HGL HSF-1 luciferase reporter, MG132, 8 h; 100% = twice DMSO control signal; activation, % at 9 µM; 300,000 tested, 1.7% active; AID 504408;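 active = mean replicate activation of at least 50% with a set share of replicates each reaching 50%; inconclusive = only one of those two conditions met; inactive = mean below 50% and too few replicates reaching it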;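 note: 0% = median of the neutral control wells and 100% = twice that signal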
SR-BI DiI-HDL act – activators of SR-BI mediated HDL lipid uptake; CHO ldlA[mSR-BI] cells, DiI-HDL uptake fluorescence, 3 h; 100 = double the neutral-control signal; activation, % at 12.5 µM; 320,000 tested, 0.096% active;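 active = mean replicate activation of at least 60% and every replicate at or above 60%; inconclusive = mean or all-replicate condition met, but not both; inactive = mean below 60% and not all replicates reaching 60%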;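 note: 0% = median plate neutral-control signal and 100% = twice that signal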
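Assay system: LDL receptor-deficient CHO ldlA cells overexpressing murine SR-BI / Medium: BSA-supplemented, HEPES-buffered Ham's F12, pH 7.4 / Probe or stimulus: DiI-labelled HDL at 10 µg/mL final / Timing: compound with DiI-HDL co-incubation, 3 h at 37 °C / Technique: bottom-read cell fluorescence after medium removal, ex 550/em 595 nm / Measure: HDL uptake via cellular fluorescence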
MITF TRPM1 HTS – MITF TRPM1 promoter activation in melanoma cells; SK-MEL-5 TRPM1-promoter luciferase, 24 h; % of positive control, neutral wells = 0; activation, % at 12.5 µM; 300,000 tested, 0.75% active; AID 588334;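 active = mean activation of at least 80% with every replicate also reaching 80%; inconclusive = mean reaches 80% but some replicate falls short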;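 note: 0% = neutral control wells and 100% = parthenolide positive control wells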
* = called active by the depositor; ? = inconclusive; nt = no result given. In the library only some 3.6% were active in any assay of this set; here they are far more common.

SMILES | SR-BI HDL uptake | Wnt bcat act | HSF1 activator | SR-BI DiI-HDL act | MITF TRPM1 HTS
COc1cccc(N2CCN(C(=O)c3cccc(S(=O)(=O)N4CCCC4)c3)CC2)c1 | nt | -1 | nt | nt | nt
CC(C)(C)c1ccc(-n2nc(C(N)=O)c(O)cc2=O)cc1 | -26 | 0 | -9 | 26 | -10
COC(=O)C1CCN(C(=O)/C=C/c2ccc(OC)cc2)CC1 | nt | 57* | 24 | nt | 25
COc1ccc(CCN2CC(C(=O)N(C)CCOc3ccccc3)CCC2=O)cc1 (stereo not given) | -12 | 2 | 12 | 12 | 0
CC(C)(C)c1ccc(-c2cc(NC(=O)Cc3c[nH]c4ccccc34)ccc2Nc2cccnc2)cc1 | nt | -6 | nt | nt | nt
Cc1ccc(OC(=O)COc2ccccc2)c(-n2nc3ccccc3n2)c1 | -16 | 55* | 51* | 16 | 37
COc1ccc(Cn2cc(Cn3c4ccccc4c(=O)n3C(C)C)nn2)cc1 | nt | -2 | nt | nt | nt
CCCOc1ccc(/C=N/Nc2ccccc2[N+](=O)[O-])c(O)c1 | 48 | -2 | -75 | -48 | -55
CC1CCCN(C(=O)c2ccc(-c3ccccc3Cl)o2)C1 (stereo not given) | 8 | 34* | 58* | -8 | 140*
C[C@H]1CN([C@@H](C)CO)C(=O)CCCn2nncc2CO[C@@H]1CN(C)CC1CC1 | nt | -1 | nt | nt | nt
CC(=O)Nc1nc2ccccc2[nH]1 | -9 | 0 | -4 | 9 | -5
CC(NC(=O)c1c(N)[nH]c(C(=O)c2ccccc2)c1-c1ccccc1Br)c1cccc2ccccc12 (stereo not given) | nt | 7 | nt | nt | nt
CCC(C)[C@H](NS(=O)(=O)c1ccc(F)cc1Br)C(=O)OC (stereo not given in full) | -12 | -1 | nt | 12 | 9
O=C(Nc1ccccc1N1CCCC1)C1CCN(S(=O)(=O)c2ccccc2C(F)(F)F)CC1 | 12 | -2 | 23 | -12 | -8
O=C(Cn1ncc(Cl)c(Cl)c1=O)NC(=O)NC1CCCCC1 | -13 | 0 | nt | 13 | nt
Cc1cccc(NC(=O)c2ccc3c(=O)n4c(nc3c2)CCCCC4)n1 | 42 | 35* | 0 | -42 | 3
COc1ccc(C(=O)/C(=C/O)N=Nc2ccc(F)cc2)cc1 | 44 | -2 | 20 | -44 | 16
COc1cnc(-c2cccc(C(F)(F)F)c2)c(NC(=O)c2cc3ccccc3s2)n1 | nt | 0 | nt | nt | nt
CCCNC(=S)Nc1cc2oc3ccccc3c2cc1OC | 89* | 1 | 1 | -89 | 9
O=C(Nc1ccc(N2CCCC2)c(Cl)c1)c1ccco1 | 27 | 41* | -4 | -27 | 48
O=[N+]([O-])c1ccc(-c2nc3ccc([N+](=O)[O-])cc3[nH]2)cc1 | 30 | nt | 55* | -30 | 7
CCOC(=O)N1CCC(NC(=O)CS(=O)(=O)Cc2nc(-c3cccc(Cl)c3)oc2C)CC1 | 33 | -1 | 17 | -33 | 2
COc1ccc(/C=C2\CCc3ccccc3C2=O)cc1OC | 18 | nt | 68* | -18 | 29
CSc1ccccc1C(=O)C1CCCN(C(=O)c2cccc(Cn3cccn3)c2)C1 (stereo not given) | nt | 0 | nt | nt | nt
C=CCn1c(=O)/c(=C/c2ccc(Cl)cc2)s/c1=C(\C#N)c1nnc2n1CCCCC2 | 34 | -2 | nt | -34 | 7
SMILES | SR-BI HDL uptake | Wnt bcat act | HSF1 activator | SR-BI DiI-HDL act | MITF TRPM1 HTS
CC1(C)CC(=O)c2c(O)cc(OCc3ccc(Br)cc3)cc2O1 | 42 | -1 | -9 | -42 | 87*
O=C(OCc1ccccc1)c1cccc(-c2nnn(Cc3ccccc3)n2)c1 | nt | 45* | 6 | nt | 23
c1ccc(-n2ncc3c(NCCN4CCCCC4)ncnc32)cc1 | -14 | nt | -13 | 14 | 11
CCCNC(=O)CSc1nnc(NC(=O)C2CC(=O)N(c3ccccc3OC)C2)s1 (stereo not given) | nt | -1 | nt | nt | nt
COc1ccc(-c2cc(C(=O)NC3CCCC3)no2)cc1 | 8 | 18 | 39 | -8 | 67
CCN(CC(=O)Nc1ccc(NC(C)=O)cc1)C(=O)C1(c2ccc(Cl)cc2)CCC1 | nt | -1 | nt | nt | nt
CCOC(=O)c1cnc2c(c(C)nn2C)c1Oc1ccc(OC)cc1 | nt | 49* | -3 | nt | nt
CCC(=O)N1CCCC(C)(C(=O)Nc2nccc3cccnc23)C1 (stereo not given) | nt | -1 | nt | nt | nt
O=C(NC1CC1)C1Nc2ccc(OC(F)(F)F)cc2C2C=CCC12 (stereo not given) | 18 | 39* | 38 | -18 | -8
CCOC(=O)c1c(C)nc(C)c(C(=O)OCC)c1-c1ccccc1 | -8 | -2 | 15 | 8 | 1
CC(/C=C/c1ccccc1)=N\NC(N)=S | 77* | 28 | 15 | -77 | nt
COc1ccc(CC(=O)NCc2ccc3c(c2)cc(C)n3C)cc1OC | 25 | -1 | 6 | -25 | 1
Cc1cn2c(N)c(/C=C3\C=Nc4ccccc43)c(=O)nc2s1 | nt | 39* | 24 | nt | nt
O=C(O)Cc1ccc2sc(-c3ccccc3)nc2c1 | 0 | 13 | -1 | 0 | 1
NS(=O)(=O)c1ccc(N=Nc2c(-c3ccccc3)[nH]n(-c3nc(-c4ccccc4)cs3)c2=O)cc1 | 112* | -2 | -24 | -112 | 31
O=C(COc1ccc(CO)cc1Cl)Nc1ccc(F)cc1 | -12 | 22 | 55* | 12 | 16
COc1cc(/C=N/Nc2nc(N3CCCCC3)nc(N3CCCCC3)n2)ccc1OC(=O)c1ccco1 | nt | nt | 29 | nt | nt
COc1cccc(S(=O)(=O)N(C)C[C@H]2OCc3cnnn3CCCC(=O)N([C@H](C)CO)C[C@H]2C)c1 | nt | -1 | nt | nt | nt
COc1ccc(C(=O)N/C(=C\c2cn(S(=O)(=O)N(C)C)c3ccccc23)C(=O)NC(C)C)cc1 | 2 | -1 | -2 | -2 | 5
CC1(C)CC(=O)c2ccc(OCc3ccc([N+](=O)[O-])cc3)cc2O1 | 30 | 29 | 70* | -30 | nt
COc1ccc(C(=O)N=c2sc3c(C)ccc(OC)c3n2C)cc1 | 77* | 21 | -15 | -77 | nt
COc1cc2cc(NC(C)=O)cc(NCc3ccccc3)c2cc1OC | 56 | 0 | 66* | -56 | nt
O=C(COC(=O)c1cccnc1Cl)c1ccc2c(c1)OCCO2 | 16 | 22 | 19 | -16 | 47
Cc1cc(C)nc(N/N=C/C2=C(N3CCOCC3)C(=C\c3ccc(Cl)cc3)/CC2)n1 | 74* | -1 | 48 | -74 | -20
O=c1c2ccccc2nnn1Cc1ccco1 | nt | -1 | nt | nt | nt
S=C1NC(c2ccccc2)=NCN1c1ccccc1 | -32 | 42* | 43 | 32 | nt
